Assay [1] can be described thus: Antioxidant activity assessed as ABTS radical scavenging activity at 1 mg/ml after 5 min by spectrophotometric analysis. Type of assay: functional. In outline:
(§1)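 ABTS radical cation made from ABTS (7 mM) and potassium persulfate (2.45 mM), held 16 h in dark at room temperature, then 350 μL diluted to 25 mL with aqueous 80% EtOH. Sample added to 250 μL working solution, kept 5 min in dark at room temperature, A734 read. Scavenging % = [1 − (Ae − As)/Ac] × 100 against solvent control, triplicate.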

For assay [2], the system named is Fusarium avenaceum. The experiment in a line: Antifungal activity against Fusarium avenaceum after 4 days by microdilution method. Type of assay: functional. In outline:
(§2)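 Spores from 4-day-old cultures in PDB broth at 1 × 10^3 spores/mL, 96-well broth microdilution. Compounds in DMSO (final ≤5%), 2-fold serial dilutions 512–0.5 μg/mL. Incubated 28 °C, 4 days. DMSO negative control, nystatin positive control. Growth checked microscopically. MIC is the lowest concentration with complete inhibition. Experiments repeated three times.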
For orientation: Dilution methods test growth across graded concentrations, often in twofold steps.

Assay [3] concerns Candida albicans. The experiment in a line: Antifungal activity against Candida albicans after 4 days by microdilution method. Format: functional. The procedure, abridged: as §2
The subject of assay [4] is Radical scavenging activity. Nature of the assay: Antioxidant activity assessed as DPPH radical scavenging activity at 2 mg/ml after 30 min by spectrophotometric analysis. Format: functional. The procedure, abridged:
(§3)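 DPPH stock diluted 1:20 in EtOH; 290 μL of this mixed with 10 μL sample, EtOH as negative control, vitamin C as positive control. Kept 30 min in dark, absorbance read at 517 nm. Scavenging % = [1 − (Ae − As)/Ac] × 100, where As is sample blank absorbance. Triplicate.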
(Loss of DPPH colour is used to gauge radical scavenging.)

Assay [5] relates to Bacillus subtilis. The experiment in a line: Antibacterial activity against Bacillus subtilis after 24 hr by microdilution method. Type of assay: functional. The procedure, abridged:
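Bacteria grown 18 h, diluted in LB broth to 1 × 10^5 CFU/mL in 96-well microplates. Compounds in DMSO, 2-fold serial dilutions 512 to 0.5 μg/mL final, DMSO ≤5%. Incubated 37 °C for 24 h, growth checked by microscope. MIC = lowest concentration giving complete growth inhibition. DMSO negative control, kanamycin positive control, three repeats.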

Assay [6] relates to Fusarium culmorum. The experiment in a line: Antifungal activity against Fusarium culmorum after 4 days by microdilution method. Type of assay: functional. In outline:
as §2

Assay [7] concerns Fusarium graminearum. The experiment in a line: Antifungal activity against Fusarium graminearum after 4 days by microdilution method. Format: functional. The procedure, abridged: as §2
A short description of assay [8]: Antioxidant activity assessed as ABTS radical scavenging activity at 2 mg/ml after 5 min by spectrophotometric analysis. Format: functional. The procedure, abridged: as §1
Assay [9] relates to Radical scavenging activity. Nature of the assay: Antioxidant activity assessed as DPPH radical scavenging activity at 4 mg/ml after 30 min by spectrophotometric analysis. Type of assay: functional. The procedure, abridged: as §3
Assay [10] has as its system Staphylococcus aureus. The experiment in a line: Antibacterial activity against Staphylococcus aureus after 24 hr by microdilution method. Type of assay: functional. The procedure, abridged: (§4)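 Bacteria from 18-h cultures in LB broth at 1 × 10^5 CFU/mL, 96-well broth microdilution. Compounds in DMSO (final ≤5%), 2-fold serial dilutions from 512 to 0.5 μg/mL. Incubated 37 °C for 24 h. DMSO-only negative control, kanamycin positive control. Growth read by microscope. MIC is the lowest concentration giving complete growth inhibition. Three repeats.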

A short description of assay [11]: Antioxidant activity assessed as ABTS radical scavenging activity at 0.5 mg/ml after 5 min by spectrophotometric analysis. Type of assay: functional. The procedure, abridged: as §1
The subject of assay [12] is Pyricularia oryzae. The experiment in a line: Antifungal activity against Magnaporthe oryzae after 4 days by microdilution method. Format: functional. In outline:
as §2

Assay [13] can be described thus: Antioxidant activity assessed as superoxide anion radical scavenging activity at 2 mg/ml after 5 min by spectrophotometric analysis. Format: functional. In outline: (§5)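 Superoxide made by non-enzymatic NADH–PMS system, detected by NBT reduction. 200 μL mix of 150 μM NBT and 234 μM NADH in 16 mM Tris-HCl pH 8.0, plus 10 μL sample. Reaction started with 100 μL of 30 μM PMS in the same buffer, 5 min at room temperature, A560 read. % = [1 − (Ae − As)/Ac] × 100, triplicate.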

The subject of assay [14] is Aspergillus niger. Nature of the assay: Antifungal activity against Aspergillus niger after 4 days by microdilution method. Format: functional, organism-based. The procedure, abridged:
as §2

The test system of assay [15] is Trichophyton verrucosum. Nature of the assay: Antifungal activity against Trichophyton verrucosum after 4 days by microdilution method. Type of assay: functional, organism-based. In outline:
as §2

Assay [16] deals with Radical scavenging activity. Nature of the assay: Antioxidant activity assessed as DPPH radical scavenging activity at 0.8 mg/ml after 30 min by spectrophotometric analysis. Type of assay: functional. In outline: as §3
Assay [17] in a line: Antioxidant activity assessed as superoxide anion radical scavenging activity at 5 mg/ml after 5 min by spectrophotometric analysis. Format: functional. In outline:
as §5

Assay [18] can be described thus: Antioxidant activity assessed as ABTS radical scavenging activity at 0.16 mg/ml after 5 min by spectrophotometric analysis. Format: functional. In outline:
as §1

Assay [19] concerns Escherichia coli. Nature of the assay: Antibacterial activity against Escherichia coli after 24 hr by microdilution method. Type of assay: functional. In outline: as §4

In brackets after ≈: the same amount, converted by molar mass.

This passage reports Activity and MIC results from ChEMBL document CHEMBL3046678, “Isolation and characterization of new p-Terphenyls with antifungal, antibacterial, and antioxidant activities from halophilic actinomycete Nocardiopsis gilva YIM 90087” (2013).

Usually MIC stands for the least concentration at which growth counts as inhibited. A higher MIC goes with weaker potency. `COc1ccc(-c2cc(O)c(-c3ccc(OC)cc3)c(OC)c2OC)cc1`: the Activity in assay [1] was determined as 68.6%; in [4], 54.9%. Moreover, the MIC in assay [2] (96 h) was determined as 8 µg/mL (≈ 21.8 µM); in [3] (96 h) it was 32 µg/mL (≈ 87.3 µM); in [5], 64 µg/mL (≈ 175 µM); in [6] (96 h), 128 µg/mL (≈ 349 µM); in [7] (96 h), 16 µg/mL (≈ 43.7 µM).

Consider `COc1ccc(-c2c(OC)c(O)c(-c3ccc(OC)cc3)c3scnc23)cc1`, for which the Activity in assay [8] was 28.4%; in [9], 14.3%.

Take `CO[C@@H]1[C@@H](OC(N)=O)[C@@H](O)[C@H](Oc2ccc3c(O)c(NC(=O)c4ccc(O)c(CC=C(C)C)c4)c(=O)oc3c2C)OC1(C)C` [NOVOBIOCIN]: the MIC in assay [10] was 64 µg/mL (≈ 104 µM); in assay [12] (96 h) it was 16 µg/mL (≈ 26.1 µM); in assay [5], 16 µg/mL (≈ 26.1 µM). Besides, the Activity turned out to be 78.2% in assay [11], 47.7% in assay [4] and 77.9% in [13].

Consider NYSTATIN, for which the MIC in assay [2] worked out at 1 µg/mL; in assay [3], 4 µg/mL; in assay [12], 8 µg/mL; in [14] it was 8 µg/mL; in assay [6], 1 µg/mL; in assay [7], 4 µg/mL. Also, the MIC in assay [15] is 4 µg/mL.

As for `C[C@@H]1NC(=O)[C@H](Cc2c[nH]c3ccccc23)NC1=O`, in assay [8], the Activity was 54.6%.

`O=C1O[C@H]([C@@H](O)CO)C(O)=C1O`: the Activity in [16] is 43.9%; in [17], 75.5%; in assay [18], 79.1%.

With `NC[C@H]1O[C@H](O[C@H]2[C@H](O)[C@@H](O[C@H]3O[C@H](CO)[C@@H](O)[C@H](N)[C@H]3O)[C@H](N)C[C@@H]2N)[C@H](O)[C@@H](O)[C@@H]1O` [KANAMYCIN], the MIC in assay [10] is 4 µg/mL (≈ 8.26 µM); in assay [19], 1 µg/mL (≈ 2.06 µM); in assay [5], 1 µg/mL (≈ 2.06 µM).
